In ChEMBL document CHEMBL4680287, “Ibrexafungerp: An orally active β-1,3-glucan synthesis inhibitor” (Bioorg Med Chem Lett, 2021):
In brackets after ≈: the same amount, converted by molar mass.

Tests used:
[1] = tested on: Aspergillus fumigatus; test: Antifungal activity against Aspergillus fumigatus MF5668 assessed inhibition of fungal growth by measuring morphological changes measured after 24 hrs by microscopy; assay type: functional; details: read-out: MEC
Outline: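 Microdilution per CLSI protocols in RPMI medium. Read-out is the minimum effective concentration (MEC). Run without serum and with 50% human serum.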

[2] = tested on: Candida albicans; test: Antifungal activity against Candida albicans MY1055 assessed as fungal growth inhibition measured after 24 hrs in presence of 50% mouse serum by liquid microdilution method; assay type: functional
Outline: (§1)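 Broth microdilution per CLSI protocols in RPMI medium. Read-out is the MIC, the lowest concentration completely inhibiting fungal growth. Run without serum and with added serum.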

[3] = Inhibition of beta-1,3-glucan synthase in Candida albicans MY1055 microsomal membrane assessed as inhibition of TCA-insoluble material formation using UDP-[3H]-glucose as substrate incubated for 2 hrs in presence of GTP by radioactivity-based assay; assay type: microsomes, Microsome
Outline: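 GS IC50 measured using Candida albicans MY1055 microsomal membrane fragments as the enzyme source.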

[4] = Dose normalized AUC in po dosed mouse; assay type: ADME, organism-based; details: in vivo
[5] = tested on: Candida albicans; test: Antifungal activity against Candida albicans MY1055 assessed as fungal growth inhibition measured after 24 hrs by liquid microdilution method; assay type: functional; outline: as §1
[6] = tested on: Candida albicans; test: Antifungal activity against Candida albicans MY1055 infected in DBA/2 mouse model of disseminated candidiasis assessed as reduction in fungal burden in kidney by measuring log change in colony forming units at 6.25 mg/kg, po bid for 7 days by TOKA; assay type: functional; details: time 7 day
Outline: (§2)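 Murine disseminated candidiasis model (TOKA) in mice challenged with C. albicans MY1055 at 2.44 x 10^4 CFU/mouse. Dosed PO, or IP where stated. Kidneys collected aseptically 7 days after challenge and CFUs/g counted. Change in log CFU/g is relative to sham-treated controls; significance by two-tailed t test. Clearance is the percentage of kidneys below the detection limit.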

[7] = Oral bioavailability in mouse; assay type: ADME, organism-based; details: in vivo
Outline: (§3)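 Oral bioavailability calculated as oral AUC normalized to the IV dose, divided by the IV AUC.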

[8] = tested on: Candida albicans; test: Antifungal activity against Candida albicans MY1055 infected in DBA/2 mouse model of disseminated candidiasis assessed as reduction in fungal burden in kidney by measuring log change in colony forming units at 25 mg/kg, po bid for 7 days by TOKA; assay type: functional; details: time 7 day; outline: as §2
[9] = tested on: Candida albicans; test: Antifungal activity against Candida albicans MY1055 infected in DBA/2 mouse model of disseminated candidiasis assessed as reduction in fungal burden in kidney by measuring log change in colony forming units at 12.5 mg/kg, po bid for 7 days by TOKA; assay type: functional; details: time 7 day; outline: as §2
[10] = tested on: Candida albicans; test: Antifungal activity against Candida albicans MY1055 infected in DBA/2 mouse model of disseminated candidiasis assessed as reduction in fungal burden in kidney by measuring log change in colony forming units at 12.5 mg/kg, ip bid for 7 days by TOKA; assay type: functional; details: time 7 day; outline: as §2
[11] = tested on: Aspergillus fumigatus; test: Antifungal activity against Aspergillus fumigatus MF5668 infected in DBA/2N mouse assessed as mouse survival at 1.56 mg/kg, ip bid administered for 7 days starting from 15 to 30 mins post infection and measured up to 21 days relative to control; assay type: functional; details: 168 h, time 7 day
Outline: (§4)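 DBA/2N mice were infected IV with A. fumigatus MF5668 (6.7 x 10^5 CFU/mouse) and treated IP bid for 7 days. Percent survival per dose group was scored at the end of the 21-day survival model and compared with the sham-treated control group.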

[12] = tested on: Aspergillus fumigatus; test: Antifungal activity against Aspergillus fumigatus MF5668 infected in DBA/2N mouse assessed as mean survival time at 3.125 mg/kg, ip bid administered for 7 days starting from 15 to 30 mins post infection and measured up to 21 days; assay type: functional; details: time 7 day
Outline: (§5)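 DBA/2N mice were challenged IV with A. fumigatus MF5668 at 6.7 x 10^5 CFU/mouse, then dosed IP twice daily for 7 days. Survival was followed over a 21-day model, and mean survival time in days was recorded per dose group. A sham-treated control group was run alongside.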

[13] = Clearance in mouse; assay type: ADME, organism-based; details: in vivo
[14] = tested on: Aspergillus fumigatus; test: Antifungal activity against Aspergillus fumigatus MF5668 infected in DBA/2N mouse assessed as mean survival time at 6.25 mg/kg, ip bid administered for 7 days starting from 15 to 30 mins post infection and measured up to 21 days; assay type: functional; details: time 7 day; outline: as §5
[15] = tested on: Aspergillus fumigatus; test: Antifungal activity against Aspergillus fumigatus MF5668 infected in DBA/2N mouse assessed as mouse survival at 3.125 mg/kg, ip bid administered for 7 days starting from 15 to 30 mins post infection and measured up to 21 days relative to control; assay type: functional; details: 168 h, time 7 day; outline: as §4
[16] = tested on: Aspergillus fumigatus; test: Antifungal activity against Aspergillus fumigatus MF5668 infected in DBA/2N mouse assessed as mouse survival at 6.25 mg/kg, ip bid administered for 7 days starting from 15 to 30 mins post infection and measured up to 21 days relative to control; assay type: functional; details: 168 h, time 7 day; outline: as §4
[17] = tested on: Aspergillus fumigatus; test: Antifungal activity against Aspergillus fumigatus MF5668 infected in DBA/2N mouse assessed as mean survival time at 12.5 mg/kg, ip bid administered for 7 days starting from 15 to 30 mins post infection and measured up to 21 days; assay type: functional; details: time 7 day; outline: as §5
[18] = tested on: Aspergillus fumigatus; test: Antifungal activity against Aspergillus fumigatus MF5668 infected in DBA/2N mouse assessed as mouse survival at 12.5 mg/kg, ip bid administered for 7 days starting from 15 to 30 mins post infection and measured up to 21 days relative to control; assay type: functional; details: 168 h, time 7 day; outline: as §4
[19] = tested on: Aspergillus fumigatus; test: Antifungal activity against Aspergillus fumigatus MF5668 infected in ip dosed DBA/2N mouse assessed as 50% mouse survival administered bid administered for 7 days starting from 15 to 30 mins post infection and measured up to 21 days; details: 168 h
[20] = tested on: Aspergillus fumigatus; test: Antifungal activity against Aspergillus fumigatus MF5668 infected in DBA/2N mouse assessed as mean survival time at 1.56 mg/kg, ip bid administered for 7 days starting from 15 to 30 mins post infection and measured up to 21 days; assay type: functional; details: time 7 day; outline: as §5
[21] = Oral bioavailability in rat; assay type: ADME, organism-based; details: in vivo; outline: as §3
[22] = Dose normalized AUC in po dosed rat; assay type: ADME, organism-based; details: in vivo
[23] = Clearance in rat; assay type: ADME; details: in vivo
[24] = tested on: Aspergillus fumigatus; test: Antifungal activity against Aspergillus fumigatus MF5668 infected in ip dosed DBA/2N mouse assessed as 90% mouse survival administered bid administered for 7 days starting from 15 to 30 mins post infection and measured up to 21 days; assay type: functional; details: 168 h, time 7 day
[25] = Half life in mouse; assay type: ADME, organism-based; details: in vivo
[26] = Half life in rat; assay type: ADME; details: in vivo
[27] = tested on: Candida albicans; test: Antifungal activity against Candida albicans MY1055 infected in ip dosed DBA/2 mouse model of disseminated candidiasis assessed as reduction in fungal burden in kidney administered bid for 7 days by TOKA; assay type: functional; details: 168 h, time 7 day; outline: as §2
[28] = Dose normalized AUC in po rhesus monkey; assay type: ADME, organism-based, Macaca mulatta; details: in vivo
[29] = Dose normalized AUC in po dosed dog; assay type: ADME, organism-based, Canis lupus familiaris; details: in vivo
[30] = Half life in rhesus monkey; assay type: ADME, Macaca mulatta; details: in vivo
[31] = Half life in dog; assay type: ADME, Canis lupus familiaris; details: in vivo
[32] = Oral bioavailability in rhesus monkey; assay type: ADME, organism-based, Macaca mulatta; details: in vivo; outline: as §3
[33] = Oral bioavailability in dog; assay type: ADME, organism-based, Canis lupus familiaris; details: in vivo; outline: as §3
[34] = Clearance in dog; assay type: ADME, Canis lupus familiaris; details: in vivo
[35] = Clearance in rhesus monkey; assay type: ADME, Macaca mulatta; details: in vivo

SMILES | minimal effective concentration [1] [µg/mL] | MIC [2] [µg/mL] | IC50 [3] [ng/mL] | AUC/dose [4] [µM·kg·h/mg] | MIC [5] [µg/mL] | Activity [6] [deltalog10CFU] | bioavailability [7] [%] | Activity [8] [deltalog10CFU] | Activity [9] [deltalog10CFU] | Activity [10] [deltalog10CFU] | survival at 1.56 mg/kg [11] [%] | MST [12] [days] | clearance [13] [mL/min/kg] | MST [14] [days] | survival at 3.125 mg/kg [15] [%] | survival at 6.25 mg/kg [16] [%] | MST [17] [days] | survival at 12.5 mg/kg [18] [%] | ED50 [19] [mg/kg] | MST [20] [days] | also measured
CC(C)[C@@H](C)[C@@]1(C)CC[C@]2(C)[C@H]3CC[C@@H]4[C@@]5(COC[C@@]4(C)[C@@H](OC[C@](C)(N)C(C)C)[C@H](n4ncnc4-c4cncnc4)C5)C3=CC[C@@]2(C)[C@@H]1C(=O)O | < 0.03 | 1 | 6 | 0.33 | 0.06 (≈ 0.0837 µM) | -2.1 | 26 | -3 | -3 |  |  |  |  |  |  |  |  |  |  |  | 
CC(C)[C@@H](C)[C@@]1(C)CC[C@]2(C)[C@H]3CC[C@@H]4[C@@]5(COC[C@@]4(C)[C@@H](OCC(C)(C)N)[C@H](n4ncnc4-c4ccncc4)C5)C3=CC[C@@]2(C)[C@@H]1C(=O)O | < 0.03 | 0.5 | 1 |  | 0.015 (≈ 0.0218 µM) |  |  |  | -1.1 | -4.2 |  |  |  |  |  |  |  |  |  |  | 
CC(C)[C@@H](C)[C@@]1(C)CC[C@]2(C)[C@H]3CC[C@@H]4[C@@]5(COC[C@@]4(C)[C@@H](OC[C@@]4(N)CCOCC4(C)C)[C@H](n4ncnc4-c4ccncc4)C5)C3=CC[C@@]2(C)[C@@H]1C(=O)O | 0.004 | 1 | 4 | 0.35 | 0.06 (≈ 0.0791 µM) | -0.9 | 25 | -3.2 | -2.2 |  |  |  |  |  |  |  |  |  |  |  | 
CC(C)[C@@H](C)[C@@]1(C)CC[C@]2(C)[C@H]3CC[C@@H]4[C@@]5(COC[C@@]4(C)[C@@H](OCC4(N)CCOCC4)[C@H](n4ncnc4-c4ccncc4)C5)C3=CC[C@@]2(C)[C@@H]1C(=O)O | < 0.03 | 0.25 | 2 | 0.18 | < 0.03 | -1.4 | 13 | -3.9 | -3.1 | -4 | 0 | 7.3 | 18 | 12.5 | 10 | 40 | 14.6 | 60 | 11 | 4.1 | bioavailability [21]: 30%; AUC/dose [22]: 0.34 µM·kg·h/mg; clearance [23]: 20 mL/min/kg; ED90 [24]: 26 mg/kg; half-life [25]: 126 min; half-life [26]: 114 min; ED99 [27]: 3.8 mg/kg
CC(C)[C@@H](C)[C@@]1(C)CC[C@]2(C)[C@H]3CC[C@@H]4[C@@]5(COC[C@@]4(C)[C@@H](OC[C@](C)(N)C(C)C)[C@H](n4ncnc4-c4ccncc4)C5)C3=CC[C@@]2(C)[C@@H]1C(=O)O | < 0.03 | 0.5 | 2 | 0.42 | < 0.03 | -2.4 | 31 | -4.5 | -2.9 | -4.01 | 0 | 10.7 | 17 | 12.4 | 30 | 40 | 14.7 | 60 | 8.2 | 4.2 | AUC/dose [28]: 0.08 µM·kg·h/mg; AUC/dose [29]: 0.9 µM·kg·h/mg; half-life [30]: 366 min; bioavailability [21]: 28%; half-life [31]: 540 min; AUC/dose [22]: 0.56 µM·kg·h/mg; bioavailability [32]: 5%; bioavailability [33]: 21%; clearance [34]: 6 mL/min/kg; clearance [35]: 14 mL/min/kg; clearance [23]: 12 mL/min/kg; ED90 [24]: 31 mg/kg; half-life [25]: 294 min; half-life [26]: 234 min; ED99 [27]: 1.2 mg/kg
CC(C)[C@@H](C)[C@@]1(C)CC[C@]2(C)[C@H]3CC[C@@H]4[C@@]5(COC[C@@]4(C)[C@@H](OC[C@](C)(N)C(C)C)[C@H](n4ncnc4-c4cccnc4)C5)C3=CC[C@@]2(C)[C@@H]1C(=O)O | < 0.03 | 1 | 4 | 0.17 | 0.06 (≈ 0.0838 µM) | -1.4 | 11 | -3.1 | -2.9 |  |  |  |  |  |  |  |  |  |  |  | 
